Bioassay records deposited in PubChem by Broad Institute.
S100A4 inh HTS – blocks human S100A4 binding to myosin IIA peptide; P26447; S100A4/TAMRA-MyoIIA peptide fluorescence polarization; inhibition, % at 10.7 µM; 0.14% of 360,000 active;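 active = mean inhibition of at least 70% across replicates, with every replicate also reaching that level; inconclusive = mean inhibition reaches 70% but some replicates fall short; inactive = mean inhibition below 70%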
Target sequence (P26447 whole entry, looked up): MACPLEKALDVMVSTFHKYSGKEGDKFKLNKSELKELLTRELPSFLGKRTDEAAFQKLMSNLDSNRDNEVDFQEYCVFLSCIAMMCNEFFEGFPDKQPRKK
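Test system: S100A4 monomer protein. Medium: HEPES buffer with Ca2+, pH 7.2. Reagent: fluorescent myosin IIA peptide, 5 nM. Compound dosing: single-point compound testing. Timing: 5 min between mix addition and reading. Benchmarks: DMSO neutral and TFP positive wells.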
rRNA inh HTS – inhibitors of bacterial rRNA selective over humanized ribosomes. GFP signal change (wild-type ribosome), % (test concentration not listed). E. coli WT GFP vs humanized-ribosome RFP mutants, fluorescence, 24 h; hits give low values; DMSO median 0, no signal -100. 1.6% of 350,000 active;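 active = significant combined selectivity score with lowered wild-type GFP, culture density cut under 30%, mutant RFP and density less affected; inactive = any of these conditions unmet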
PGC1a acetyl inh – PGC1a acetylation modulation, inhibitor mode; U2OS PGC1a acetylation, AlphaScreen anti-acetyl-lysine; with virally co-expressed GCN5 acetyltransferase; inhibition, % at 15.6 µM; 0.17% of 350,000 active; AID 651687;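 active = every replicate shows inhibition of at least 40%; inconclusive = mean inhibition at least 40% but some replicate below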;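 note: 0% = neutral control wells and 100% = positive control wells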
ERAP1 HTS inh – blocks human ERAP1 aminopeptidase activity. Q9NZ08. recombinant ERAP1, Leu-AMC fluorescence, 60 min. 0.15% of 340,000 active. inhibition, % at 10.7 µM;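 active = mean replicate inhibition of at least 30%, or all replicates individually reaching that 30% level; inactive = mean below 30% and not every replicate reaching it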;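 note: 0% = neutral control wells and 100% = L-leucinethiol positive control wells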
ARNT TACC3 PPI – disrupts binding between human ARNT and TACC3; Q9Y6A5; AlphaScreen His-ARNT PAS-B/GST-TACC3 binding, luminescence; TACC3 fragment carries E629A point mutation; inhibition, % at 9.99 µM; 0.66% of 390,000 active;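 active = mean inhibition of replicates at least 50% and at least half of replicates each reaching 50%; inconclusive = half or more replicates reach 50% but mean below 50%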;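 note: 0% = complete ARNT plus TACC3 wells and 100% = ARNT alone without TACC3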
Casp6 inh – inhibitors of human caspase-6. P55212. purified caspase-6, Z-VEID-R110 cleavage fluorescence. inhibition, % at 12.5 µM. 0.53% of 350,000 active. AID 686996;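 active = mean inhibition across replicates at least about 35%, with every replicate also reaching that limit, limit read from the data; inconclusive = only one of the two criteria met; inactive = neither criterion met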;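 note: 0% = median of neutral control wells and 100% = no fluorescence left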
Target sequence (P55212 24-179 limits assumed): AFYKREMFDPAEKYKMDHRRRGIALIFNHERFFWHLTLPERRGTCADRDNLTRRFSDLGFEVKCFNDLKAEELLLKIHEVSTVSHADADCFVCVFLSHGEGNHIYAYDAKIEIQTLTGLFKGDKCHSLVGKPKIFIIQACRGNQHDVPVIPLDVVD
Target sequence (P55212 194-293 limits assumed): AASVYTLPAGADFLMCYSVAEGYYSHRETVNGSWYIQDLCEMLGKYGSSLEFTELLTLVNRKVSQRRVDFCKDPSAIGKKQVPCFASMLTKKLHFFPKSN
ARNT Alpha ctr-1 – AlphaScreen artifact in ARNT/TACC3 counter-screen | AID 651705 | 50% of 1,200 active | AC50, µM (highest dose often 68 µM), for inactives: top-dose activity change, negative = signal decrease | His-ARNT PASB-GST AlphaScreen artifact counter-screen, luminescence | shares compounds with ARNT TACC3 PPI;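 active = every separate test run was called active for a drop in luminescence, with AC50 within twice the top valid dose, actives reach about 71 µM in these data; inconclusive = the separate test runs disagree in their calls; inactive = all runs inactive, including signal change in the wrong direction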
ARNT Alpha ctr-2 – produces AlphaScreen artifacts in ARNT-TACC3 counter-screen; shares compounds with ARNT TACC3 PPI; Dual-tagged His-ARNT PASB-GST AlphaScreen artifact counter-screen; AC50, µM; 70% of 45 active; AID 720564;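 active = luminescence drop, with half-maximal potency fitted within twice the sample's top valid dose, cut at about 70 µM in these data; inactive = the rest, including signal moving the wrong way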
C2C12 COX5a inh – reduces COX5a expression driven by PGC-1a in C2C12 myotubes | AID 743461 | maximal activity, % | C2C12 myotubes PGC-1a adenovirus, COX5a qPCR | shares compounds with PGC1a acetyl inh | 45 tested, under 10 active;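 active = fitted dose curve reaching 40% activity at or below the highest valid dose tested; inconclusive = flat fit between 30% and 70%, or an unusable fit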
AID743468 – change in PGC-1a target gene PDK4 expression, dose response, C2C12 myotubes, RT-qPCR, cherry-pick | shares compounds with PGC1a acetyl inh | PGC-1a adenovirus, PDK4 mRNA qPCR | PDK4 expression increase, % at 19.5 µM | 45 tested, under 10 active;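 active = fitted curve reaching a 40% PDK4 expression rise at or below the top valid tested dose; inconclusive = no clear call, values can overlap the other calls; inactive = the rest, including shifts the wrong way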
CASP1 counter – blocks human caspase-1 in a selectivity counter-screen; shares compounds with Casp6 inh; purified caspase-1, Z-YVAD-R110 cleavage fluorescence; activity change, negative = inhibition, % at 35 µM; 100 tested, under 10 active; AID 743289;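 active = compounds lowering fluorescence whose fitted half-maximal concentration is no more than twice their top tested dose; inconclusive = flat fit with 30 to 70% inhibition, or poor fit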
An asterisk follows results filed as active; ? = inconclusive; . = no result given; + = active, no number; ! = a repeat was not active; [ ] = remark or other dose. Most compounds without a hit are left out; they make up all but 2.4% or so of the library.

SMILES	S100A4 inh HTS	rRNA inh HTS	PGC1a acetyl inh	ERAP1 HTS inh	ARNT TACC3 PPI	Casp6 inh	C2C12 COX5a inh	AID743468	others
CCCC(=O)N1CC2(C1)CN(C(=O)Nc1ccc(F)cc1)[C@@H](CO)c1c2c2ccc(OC)cc2n1C	-4	-1	-1	2	.	1	.	.
C=CS(=O)(=O)N(Cc1ccccc1Br)[C@H](CO)Cc1ccccc1	-1	-7	?	1	-6	0	-24	-29
c1ccc(-n2c(SCc3ccncc3)nnc2-c2ccco2)cc1	.	.	2	.	20	.	.	.
Cc1csc(N/N=C/c2ccc([N+](=O)[O-])cc2)n1	-3	6	19	-1	2	4	.	.
Cc1ccc2nc(-c3ccccc3N)[nH]c2c1	0	-42	-5	-22	-10	-1	.	.
CCN1/C(=C/C=C/c2sc3ccccc3[n+]2CC)Sc2ccccc21	.	.	-2	.	15	.	.	.
Oc1ccc(-c2nc3cnccn3c2Nc2ccc3c(c2)OCCO3)cc1	-2	-5	8	-1	3	1	.	.
CN(C)CCCNc1cc(O)c2ncccc2c1	26	80	13	4	64*	87*	.	.	ARNT Alpha ctr-1=6.2µM*;CASP1 counter=6
Cc1cccc(NC(=O)CSc2ccc(-c3ccccn3)nn2)c1C	1	5	3	0	55*	-4	.	.	ARNT Alpha ctr-1=30µM*;ARNT Alpha ctr-2=23*
CCCN(CC)c1ncnc2[nH]ncc12	2	5	?	-7	-7	-3	15	62*
Cn1c(=O)c2c(nc(N3CCc4ccccc4C3)n2Cc2ccccc2F)n(C)c1=O	.	.	-10	.	-8	.	.	.
CC(C)NC(=O)Nc1ccc2c(c1)CC(=O)N([C@H](C)CO)C[C@@H](C)[C@@H](CN(C)Cc1ccc(Oc3ccccc3)cc1)O2	-17	-1	-6	2	+	0	.	.	ARNT Alpha ctr-1=71µM*
Cc1ccc(S(=O)(=O)N(C)C[C@H]2Oc3cc(C#Cc4ccncc4)ccc3S(=O)(=O)N([C@H](C)CO)C[C@H]2C)cc1	-25	0	44*	1	1	0	23	-8
CC(C)(C)c1ccc(NC(=O)COC(=O)c2ccc([N+](=O)[O-])s2)cc1	.	.	7	.	2	.	.	.	CASP1 counter=-9
CCOC(=O)c1c2c(n(C)c1C)C(=O)C(=O)c1ccc(Br)cc1-2	.	.	-83	.	2	.	-37	-31[6.8 µM]
Cc1ccc(-c2ccc(C3[C@@H]4CN(C(=O)Nc5ccc(C(F)(F)F)cc5)C[C@H]3N4)cc2)cc1 (stereo partly drawn)	-10	-60	70*!	-6	.	16	-32	-15
Cc1ccc(-c2nc(NC(=O)c3nn(C)cc3[N+](=O)[O-])sc2C)cc1	-15	1	96*	-2	-5	-2	-25	4[6.8 µM]
COc1ccc(C(=O)Nc2nc(-c3ccccn3)cs2)cc1S(=O)(=O)N1CCOCC1	-1	-11	18	3	62*	0	.	.	ARNT Alpha ctr-1=9.7µM*
O=C(Nc1ccc2nc(-c3ccccn3)[nH]c2c1)C1CCCCC1	.	.	-8	.	59*	.	.	.	ARNT Alpha ctr-1=-7%
O=C(Nc1ccc(N2CCN(Cc3ccccc3F)CC2)cc1)c1ccc([N+](=O)[O-])o1	-1	.	73*	-4	2	0	-40	15
O=C(C[C@H]1CC[C@H](NC(=O)c2ccccn2)[C@H](CO)O1)NCc1cc(F)cc(F)c1	-1	0	0	2	-7	2	.	.
C[C@H](CO)N1C[C@H](C)[C@@H](CN(C)Cc2cccnc2)Oc2cc(C#CC3CCCCC3)ccc2S1(=O)=O	0	-4	?	0	9	1	39	2
CCCNC(=O)N1CCC2(CC1)CN(C(=O)CC)[C@H](CO)c1c2c2ccc(OC)cc2n1C	8	-1	-4	-3	.	.	.	.
Cn1nnnc1SCC(=O)NCc1cccc(C(=O)O)c1	.	.	?	.	-6	.	-26	-6
c1ccc(C2=Nn3c(nnc3-c3ccccn3)SC2)cc1	.	.	4	.	61*	.	.	.	ARNT Alpha ctr-1=-9%
SMILES	S100A4 inh HTS	rRNA inh HTS	PGC1a acetyl inh	ERAP1 HTS inh	ARNT TACC3 PPI	Casp6 inh	C2C12 COX5a inh	AID743468	others
Cc1ccc(OCCn2cc(/C=N/NC(=O)c3ccncc3)c3ccccc32)cc1	.	.	-7	.	15	.	.	.
O=C(Nc1cccc(F)c1)N1CC(=O)N2[C@@H](CO)[C@@H](c3ccc(C#Cc4cccnc4)cc3)[C@@H]2C1	-5	-6	?	1	.	-1	-25	49*
Cc1ccc(S(=O)(=O)Nc2ccc3c(c2)C(=O)N([C@H](C)CO)C[C@H](C)[C@H](CN(C)CC2CCCCC2)OCCCC[C@H](C)O3)cc1	5	-28	-10	-3	7	0	.	.
Cc1ccccc1S(=O)(=O)N1C[C@@H](O)COC[C@@H]2O[C@@H](CC(=O)N3CCCCC3)CC[C@H]21	19	2	2	6	-4	1	.	.
CCN(CC)C(=O)c1ncn(Cc2ccccc2)c1C(=O)N(CC)CC	-3	6	.	-4	-4	-3	.	.
C[C@H]1CN([C@@H](C)CO)S(=O)(=O)c2ccc(C#CC(C)(C)O)cc2O[C@@H]1CN(C)Cc1ccc(-c2ccccc2)cc1	-7	-2	8	2	-5	-5	.	.
COC(=O)c1ccccc1NC(=O)c1cc[n+](C)cc1	-6	3	2	0	-1	2	.	.
Cc1noc(C)c1S(=O)(=O)Nc1ccc2c(c1)C(=O)N([C@H](C)CO)C[C@@H](C)[C@@H](CN(C)S(=O)(=O)c1cn(C)cn1)O2	-4	1	6	0	.	-1	.	.
COC(=O)c1nn(-c2ccccc2)ccc1=O	.	.	44*	.	-6	.	-33	-11
Cc1cc(C)cc(OC(=O)CS(=O)c2ccc(C(F)(F)F)cc2[N+](=O)[O-])c1 (stereo not drawn)	.	.	-64	.	-6	.	-29	-15
